Source: ChEMBL document CHEMBL1135628, “Potent and long-acting corticotropin releasing factor (CRF) receptor 2 selective peptide competitive antagonists” (J Med Chem, 2002)

Legend:
[1] = molecular target: T1, Corticotropin-releasing factor receptor 1 (Homo sapiens, UniProt P34998); experiment: Inhibition of recombinant corticotropin releasing factor receptor 1 assayed using nonselective [125I]-labeled agonist [Tyr0,Glu1,Nle17]-sauvagine
T1 sequence (P34998 whole entry): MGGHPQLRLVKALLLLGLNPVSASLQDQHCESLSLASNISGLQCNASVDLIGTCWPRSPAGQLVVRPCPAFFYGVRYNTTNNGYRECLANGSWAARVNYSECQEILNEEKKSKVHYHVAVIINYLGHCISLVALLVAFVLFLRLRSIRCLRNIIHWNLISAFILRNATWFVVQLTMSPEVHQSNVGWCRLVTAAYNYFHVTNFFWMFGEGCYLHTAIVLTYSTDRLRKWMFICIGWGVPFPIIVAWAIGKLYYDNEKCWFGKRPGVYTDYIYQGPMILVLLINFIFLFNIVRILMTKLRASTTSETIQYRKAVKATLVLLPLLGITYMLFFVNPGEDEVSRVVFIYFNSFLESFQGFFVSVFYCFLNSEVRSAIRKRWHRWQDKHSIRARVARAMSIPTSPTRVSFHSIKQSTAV
Summary of the method: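 Crude plasma membranes from stable CHO lines expressing hCRF1 or mCRF2β, stored in 10% sucrose at -80 °C. Incubated 90 min at room temperature, then washed and filtered. IC50 taken from one representative assay, repeated at least twice.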

[2] = molecular target: Corticotropin-releasing factor receptor 2 (Mus musculus) (UniProt Q60748); experiment: Inhibition of recombinant mouse corticotropin releasing factor receptor 2 beta (CRF2beta) assayed using nonselective [125I]-labeled agonist [Tyr0,Glu1,Nle17]-sauvagine as radioligand
Sequence of Corticotropin-releasing factor receptor 2 (Mus musculus) (Q60748 whole entry, looked up): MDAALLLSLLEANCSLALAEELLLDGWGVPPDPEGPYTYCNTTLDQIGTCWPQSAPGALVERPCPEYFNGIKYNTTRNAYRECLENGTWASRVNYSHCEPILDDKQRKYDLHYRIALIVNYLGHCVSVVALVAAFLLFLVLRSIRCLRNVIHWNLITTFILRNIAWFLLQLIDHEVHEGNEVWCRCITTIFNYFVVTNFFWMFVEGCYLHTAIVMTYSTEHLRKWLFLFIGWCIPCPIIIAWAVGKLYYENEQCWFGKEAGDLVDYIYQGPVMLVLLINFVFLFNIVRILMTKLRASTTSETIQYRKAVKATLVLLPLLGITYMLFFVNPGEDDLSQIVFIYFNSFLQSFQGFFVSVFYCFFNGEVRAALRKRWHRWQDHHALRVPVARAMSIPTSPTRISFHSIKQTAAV

| Structure (SMILES) | IC50 [1] [nM] | IC50 [2] [nM] |
| --- | --- | --- |
| CCCC[C@H](NC(=O)[C@H](CCCCN)NC(=O)[C@H](CCCN=C(N)N)NC(=O)[C@H](CC(C)C)NC(=O)[C@](C)(CC(C)C)NC(=O)[C@H](Cc1c[nH]cn1)NC(=O)[C@@H](Cc1ccccc1)NC(=O)[C@H](CO)NC(=O)[C@H](CC(C)C)NC(=O)[C@H](CC(=O)O)NC(C)=O)C(=O)N[C@H](C(=O)N[C@@H](CCC(=O)O)C(=O)N[C@H](C(=O)N[C@@H](CCC(=O)O)C(=O)N[C@@H](CCCCN)C(=O)N[C@@H](CCC(N)=O)C(=O)N[C@@H](CCC(=O)O)C(=O)N[C@@H](CCCCN)C(=O)N[C@@H](CCC(=O)O)C(=O)N[C@@H](CCCCN)C(=O)N[C@@H](CCC(N)=O)C(=O)N[C@@H](CCC(N)=O)C(=O)N[C@H]1CCC(=O)NCCCC[C@@H](C(=O)N[C@@H](CCCN=C(N)N)C(=O)N[C@@H](CC(C)C)C(=O)N[C@@H](CC(C)C)C(=O)N[C@@H](CC(C)C)C(=O)N[C@@H](CC(=O)O)C(=O)N[C@@](C)(CC(C)C)C(=O)N[C@H](C(N)=O)[C@@H](C)CC)NC(=O)[C@H](CC(N)=O)NC(=O)[C@H](C)NC1=O)[C@@H](C)CC)[C@@H](C)CC | > 500 | 81 |
| CCCC[C@H](NC(=O)[C@H](CCCCN)NC(=O)[C@H](CCCN=C(N)N)NC(=O)[C@H](CC(C)C)NC(=O)[C@](C)(CC(C)C)NC(=O)[C@H](Cc1c[nH]cn1)NC(=O)[C@@H](Cc1ccccc1)NC(=O)[C@H](CO)NC(=O)[C@H](CC(C)C)NC(=O)[C@H](CC(=O)O)NC(C)=O)C(=O)N[C@H](C(=O)N[C@@H](CCC(=O)O)C(=O)N[C@H](C(=O)N[C@@H](CCC(=O)O)C(=O)N[C@@H](CCCCN)C(=O)N[C@@H](CCC(N)=O)C(=O)N[C@@H](CCC(=O)O)C(=O)N[C@@H](CCCCN)C(=O)N[C@@H](CCC(=O)O)C(=O)N[C@H]1CCC(=O)NCCCC[C@@H](C(=O)N[C@@H](C)C(=O)N[C@@H](CC(N)=O)C(=O)N[C@@H](CC(N)=O)C(=O)N[C@@H](CCCN=C(N)N)C(=O)N[C@@H](CC(C)C)C(=O)N[C@@H](CC(C)C)C(=O)N[C@@H](CC(C)C)C(=O)N[C@@H](CC(=O)O)C(=O)N[C@@](C)(CC(C)C)C(=O)N[C@H](C(N)=O)[C@@H](C)CC)NC(=O)[C@H](CCC(N)=O)NC(=O)[C@H](CCC(N)=O)NC1=O)[C@@H](C)CC)[C@@H](C)CC | 45 | 1.3 |
| CCCC[C@H](NC(=O)[C@H](CCCCN)NC(=O)[C@H](CCCN=C(N)N)NC(=O)[C@H](CC(C)C)NC(=O)[C@](C)(CC(C)C)NC(=O)[C@H](Cc1c[nH]cn1)NC(=O)[C@@H](Cc1ccccc1)NC(=O)[C@H](CO)NC(=O)[C@H](CC(C)C)NC(=O)[C@H](CC(=O)O)NC(C)=O)C(=O)N[C@H](C(=O)N[C@@H](CCC(=O)O)C(=O)N[C@H](C(=O)N[C@@H](CCC(=O)O)C(=O)N[C@@H](CCCCN)C(=O)N[C@@H](CCC(N)=O)C(=O)N[C@@H](CCC(=O)O)C(=O)N[C@@H](CCCCN)C(=O)N[C@@H](CCC(=O)O)C(=O)N[C@@H](CCCCN)C(=O)N[C@@H](CCC(N)=O)C(=O)N[C@@H](CCC(N)=O)C(=O)N[C@@H](C)C(=O)N[C@@H](C)C(=O)N[C@@H](CC(N)=O)C(=O)N[C@H]1CCC(=O)NCCCC[C@@H](C(=O)N[C@@H](CC(C)C)C(=O)N[C@@H](CC(=O)O)C(=O)N[C@@](C)(CC(C)C)C(=O)N[C@H](C(N)=O)[C@@H](C)CC)NC(=O)[C@H](CC(C)C)NC(=O)[C@H](CCCN=C(N)N)NC1=O)[C@@H](C)CC)[C@@H](C)CC | > 100 | > 100 |
| CCCC[C@H](NC(=O)[C@H](CCCCN)NC(=O)[C@H](CCCN=C(N)N)NC(=O)[C@H](CC(C)C)NC(=O)[C@](C)(CC(C)C)NC(=O)[C@H](Cc1c[nH]cn1)NC(=O)[C@@H](Cc1ccccc1)NC(=O)[C@H](CO)NC(=O)[C@H](CC(C)C)NC(=O)[C@H](CC(=O)O)NC(C)=O)C(=O)N[C@H](C(=O)N[C@@H](CCC(=O)O)C(=O)N[C@H](C(=O)N[C@@H](CCC(=O)O)C(=O)N[C@@H](CCCCN)C(=O)N[C@@H](CCC(N)=O)C(=O)N[C@@H](CCC(=O)O)C(=O)N[C@@H](CCCCN)C(=O)N[C@@H](CCC(=O)O)C(=O)N[C@@H](CCCCN)C(=O)N[C@@H](CCC(N)=O)C(=O)N[C@@H](CCC(N)=O)C(=O)N[C@@H](C)C(=O)N[C@@H](C)C(=O)N[C@@H](CC(N)=O)C(=O)N[C@@H](CC(N)=O)C(=O)N[C@@H](CCCN=C(N)N)C(=O)N[C@@H](CC(C)C)C(=O)N[C@@H](CC(C)C)C(=O)N[C@@H](CC(C)C)C(=O)N[C@@H](CC(=O)O)C(=O)N[C@@](C)(CC(C)C)C(=O)N[C@H](C(N)=O)[C@@H](C)CC)[C@@H](C)CC)[C@@H](C)CC | 18.4 | 0.42 |

Compounds with a lower IC50 [1], results first:

| IC50 [1] [nM] | IC50 [2] [nM] | Structure (SMILES) |
| --- | --- | --- |
| 3.4 | 0.51 | CCCC[C@H](NC(=O)[C@H](CCCCN)NC(=O)[C@H](CCCN=C(N)N)NC(=O)[C@H](CC(C)C)NC(=O)[C@](C)(CC(C)C)NC(=O)[C@H](Cc1c[nH]cn1)NC(=O)[C@@H](Cc1ccccc1)NC(=O)[C@H](CO)NC(=O)[C@H](CC(C)C)NC(=O)[C@H](CC(=O)O)NC(C)=O)C(=O)N[C@H](C(=O)N[C@@H](CCC(=O)O)C(=O)N[C@H](C(=O)N[C@@H](CCC(=O)O)C(=O)N[C@@H](CCCCN)C(=O)N[C@@H](CCC(N)=O)C(=O)N[C@@H](CCC(=O)O)C(=O)N[C@@H](CCCCN)C(=O)N[C@@H](CCC(=O)O)C(=O)N[C@@H](CCCCN)C(=O)N[C@@H](CCC(N)=O)C(=O)N[C@@H](CCC(N)=O)C(=O)N[C@@H](C)C(=O)N[C@@H](C)C(=O)N[C@@H](CCC(N)=O)C(=O)N[C@@H](CC(N)=O)C(=O)N[C@@H](CCCN=C(N)N)C(=O)N[C@@H](CCCCNC(C)=O)C(=O)N[C@@H](CC(C)C)C(=O)N[C@@H](CC(C)C)C(=O)N[C@@H](CC(=O)O)C(=O)N[C@@](C)(CC(C)C)C(=O)N[C@H](C(N)=O)[C@@H](C)CC)[C@@H](C)CC)[C@@H](C)CC |
| 7.7 | 0.57 | CCCC[C@H](NC(=O)[C@H](CCCCN)NC(=O)[C@H](CCCN=C(N)N)NC(=O)[C@H](CC(C)C)NC(=O)[C@](C)(CC(C)C)NC(=O)[C@H](Cc1c[nH]cn1)NC(=O)[C@@H](Cc1ccccc1)NC(=O)[C@H](CO)NC(=O)[C@H](CC(C)C)NC(=O)[C@H](CC(=O)O)NC(C)=O)C(=O)N[C@H](C(=O)N[C@@H](CCC(=O)O)C(=O)N[C@H](C(=O)N[C@@H](CCC(=O)O)C(=O)N[C@@H](CCCCN)C(=O)N[C@@H](CCC(N)=O)C(=O)N[C@@H](CCC(=O)O)C(=O)N[C@@H](CCCCN)C(=O)N[C@@H](CCC(=O)O)C(=O)N[C@@H](CCCCN)C(=O)N[C@H]1CCC(=O)NCCCC[C@@H](C(=O)N[C@@H](CC(N)=O)C(=O)N[C@@H](CC(N)=O)C(=O)N[C@@H](CCCN=C(N)N)C(=O)N[C@@H](CC(C)C)C(=O)N[C@@H](CC(C)C)C(=O)N[C@@H](CC(C)C)C(=O)N[C@@H](CC(=O)O)C(=O)N[C@@](C)(CC(C)C)C(=O)N[C@H](C(N)=O)[C@@H](C)CC)NC(=O)[C@H](C)NC(=O)[C@H](CCC(N)=O)NC1=O)[C@@H](C)CC)[C@@H](C)CC |
| 0.24 | 1.2 | CCCC[C@H](NC(=O)[C@H](CCCCN)NC(=O)[C@H](CCCN=C(N)N)NC(=O)[C@H](CC(C)C)NC(=O)[C@](C)(CC(C)C)NC(=O)[C@H](Cc1c[nH]cn1)NC(=O)[C@@H](Cc1ccccc1)NC(=O)[C@H](CO)NC(=O)[C@H](CC(C)C)NC(=O)[C@H](CC(=O)O)NC(C)=O)C(=O)N[C@H](C(=O)N[C@@H](CCC(=O)O)C(=O)N[C@H](C(=O)N[C@@H](CCC(=O)O)C(=O)N[C@@H](CCCCN)C(=O)N[C@@H](CCC(N)=O)C(=O)N[C@@H](CCC(=O)O)C(=O)N[C@@H](CCCCN)C(=O)N[C@@H](CCC(=O)O)C(=O)N[C@@H](CCCCN)C(=O)N[C@@H](CCC(N)=O)C(=O)N[C@H]1CCC(=O)NCCCC[C@@H](C(=O)N[C@@H](CC(N)=O)C(=O)N[C@@H](CCCN=C(N)N)C(=O)N[C@@H](CC(C)C)C(=O)N[C@@H](CC(C)C)C(=O)N[C@@H](CC(C)C)C(=O)N[C@@H](CC(=O)O)C(=O)N[C@@](C)(CC(C)C)C(=O)N[C@H](C(N)=O)[C@@H](C)CC)NC(=O)[C@H](C)NC(=O)[C@H](C)NC1=O)[C@@H](C)CC)[C@@H](C)CC |
| 5.9 | 0.61 | CCCC[C@H](NC(=O)[C@H](CCCCN)NC(=O)[C@H](CCCN=C(N)N)NC(=O)[C@H](CC(C)C)NC(=O)[C@](C)(CC(C)C)NC(=O)[C@H](Cc1c[nH]cn1)NC(=O)[C@@H](Cc1ccccc1)NC(=O)[C@H](CO)NC(=O)[C@H](CC(C)C)NC(=O)[C@H](CC(=O)O)NC(C)=O)C(=O)N[C@H](C(=O)N[C@@H](CCC(=O)O)C(=O)N[C@H](C(=O)N[C@@H](CCC(=O)O)C(=O)N[C@@H](CCCCN)C(=O)N[C@@H](CCC(N)=O)C(=O)N[C@@H](CCC(=O)O)C(=O)N[C@@H](CCCCN)C(=O)N[C@@H](CCC(=O)O)C(=O)N[C@@H](CCCCN)C(=O)N[C@@H](CCC(N)=O)C(=O)N[C@@H](CCC(N)=O)C(=O)N[C@@H](C)C(=O)N[C@@H](C)C(=O)N[C@H]1CCC(=O)NCCCC[C@@H](C(=O)N[C@@H](CC(C)C)C(=O)N[C@@H](CC(C)C)C(=O)N[C@@H](CC(=O)O)C(=O)N[C@@](C)(CC(C)C)C(=O)N[C@H](C(N)=O)[C@@H](C)CC)NC(=O)[C@H](CCCN=C(N)N)NC(=O)[C@H](CC(N)=O)NC1=O)[C@@H](C)CC)[C@@H](C)CC |
